# Measurements taken from ChEMBL document CHEMBL5053511, “Discovery of a Novel BCL-XL PROTAC Degrader with Enhanced BCL-2 Inhibition” (J Med Chem, 2021).
# Active and inactive are the calls of the source. No cut-off for these calls is given here.
# Experiments:
# [1] = target: T1, von Hippel-Lindau disease tumor suppressor/Bcl-2-like protein 1 (Homo sapiens, UniProt Q07817+P40337); assay: Protac activity at VHL/BCL-XL in human MOLT-4 cells assessed as induction of BCL-XL degradation at 10 uM pretreated with MG-132 followed by compound treatement measured after 12 hrs by Western blot analysis; format: cell-based
# Method in brief: (§1)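 MOLT-4 cells were pretreated with 10 µM VHL-032 or 1 µM MG-132, followed by 12 h compound treatment. BCL-XL and β-actin were immunoblotted; blots representative of three experiments.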
# Target sequence in this assay (P40337 whole entry, looked up): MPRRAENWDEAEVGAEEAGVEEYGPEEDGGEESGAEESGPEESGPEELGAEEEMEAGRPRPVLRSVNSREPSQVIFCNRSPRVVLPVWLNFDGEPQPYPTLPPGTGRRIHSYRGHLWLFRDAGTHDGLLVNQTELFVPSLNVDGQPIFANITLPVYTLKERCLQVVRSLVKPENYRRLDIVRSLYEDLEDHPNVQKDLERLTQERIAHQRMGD
# Target sequence in this assay (Q07817 whole entry, looked up): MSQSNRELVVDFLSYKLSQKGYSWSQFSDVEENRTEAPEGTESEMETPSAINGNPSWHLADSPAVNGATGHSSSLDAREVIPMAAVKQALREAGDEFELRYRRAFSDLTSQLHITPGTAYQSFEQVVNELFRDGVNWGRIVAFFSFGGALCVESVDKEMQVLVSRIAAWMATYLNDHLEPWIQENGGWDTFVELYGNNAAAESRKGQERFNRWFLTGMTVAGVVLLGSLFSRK
# [2] = target: T1, von Hippel-Lindau disease tumor suppressor/Bcl-2-like protein 1; assay: Protac activity at VHL/BCL-XL in human MOLT-4 cells assessed as induction of BCL-XL degradation at 10 uM pretreated with VHL-032 followed by compound treatement measured after 12 hrs by Western blot analysis; format: cell-based; method in brief: as §1
# Target sequence in this assay (P40337 whole entry, looked up): as the sequence (P40337 whole entry, looked up) above
# Target sequence in this assay (Q07817 whole entry, looked up): as the sequence (Q07817 whole entry, looked up) above
# [3] = target: T1, von Hippel-Lindau disease tumor suppressor/Bcl-2-like protein 1; assay: Binding affinity to VHL/ BCL-XL in human RS4-11 cells assessed as ternary complex formation at up to 300 nM measured after 12 hrs by immunoprecipitation assay; format: cell-based
# Target sequence in this assay (P40337 whole entry, looked up): as the sequence (P40337 whole entry, looked up) above
# Target sequence in this assay (Q07817 whole entry, looked up): as the sequence (Q07817 whole entry, looked up) above
# [4] = Binding affinity to C-terminal His-tagged human BCL-2 (1 to 211 residues) expressed in Escherichia coli/recombinant human VHL (54 to end residues) fused to human N-terminal GST-tagged elongin-C/elongin -B/N-terminal His-tagged CUL2/Rbx1 expressed in baculovirus infected Sf21 insect cells assessed as ternary complex formation at up to 100000 nM measured after 30 mins by AlphaLISA assay
# Method in brief: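 Cell-free ternary complex AlphaLISA: 6×His-tagged BCL-XL, BCL-2 or MCL-1 (20 nM) mixed with serially diluted compound (4× dilution) and GST-VCB (20 nM) in 25 mM HEPES pH 7.5, 100 mM NaCl, 0.1% BSA, 0.005% Tween 20. After 30 min at room temperature, glutathione donor beads were added for 15 min, then anti-His acceptor beads for 45 min in the dark. Luminescence was plotted against log compound concentration.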
# [5] = test system: RS4-11; assay: Cytotoxicity against human RS4-11 cells assessed as reduction in cell viability measured after 48 hrs in presence of VHL-032 by MTS assay; format: functional, cell-based; settings: RS4-11, 48 h
# Method in brief: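 RS4;11 cells were pretreated with 10 µM VHL-032, then exposed to compound for 48 h. Viability was read by MTS; three independent experiments in triplicate.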
# [6] = target: Apoptosis regulator Bcl-2 (Homo sapiens, UniProt P10415); assay: Displacement of biotin-tagged MRPEPATIAQELRRIGDEFNA from C-terminal His-tagged human BCL-2 (1` to 211 residues) expressed in Escherichia coli measured after 2 hrs by AlphaScreen assay
# Sequence of Apoptosis regulator Bcl-2 (P10415 whole entry): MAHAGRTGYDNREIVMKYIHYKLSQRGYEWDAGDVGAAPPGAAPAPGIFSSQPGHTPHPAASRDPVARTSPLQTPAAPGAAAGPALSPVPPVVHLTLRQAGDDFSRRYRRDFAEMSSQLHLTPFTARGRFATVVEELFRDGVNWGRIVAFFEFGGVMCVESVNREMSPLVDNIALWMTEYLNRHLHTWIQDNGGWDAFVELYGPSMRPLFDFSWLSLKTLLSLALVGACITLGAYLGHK
# Method in brief: (§2)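 AlphaScreen displacement, run with or without VCB. Anti-His acceptor beads were added for 1 h at room temperature, then streptavidin donor beads for 30 min in the dark. Ki was fitted by one-site competitive model from peptide concentration and measured Kd values; reported as mean ± SD of at least two experiments in triplicate.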
# [7] = test system: MOLT-4; assay: Cytotoxicity against human MOLT-4 cells assessed as reduction in cell viability measured after 48 hrs by MTS assay; format: functional, cell-based; settings: MOLT-4, 48 h
# [8] = test system: MOLT-4; assay: Induction of apoptosis in human MOLT-4 cells assessed as early apoptotic cells at 10 nM measured after 48 hrs in presence of QVD by annexinV-FITC/propidium iodide staining based flow cytometry (reference value: 2%); format: functional
# [9] = target: T1, von Hippel-Lindau disease tumor suppressor/Bcl-2-like protein 1; assay: Protac activity at VHL/BCL-XL in human RS4-11 cells assessed as decrease in BCL-XL protein level by densitometric analysis; format: cell-based
# Method in brief: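 MOLT-4 or RS4;11 cells were treated at a range of concentrations for 16 h. BCL-XL was immunoblotted with β-actin loading control, and band densitometry was normalised to β-actin. Mean ± SD of three independent experiments in triplicate.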
# Target sequence in this assay (Q07817 whole entry): as the sequence (Q07817 whole entry, looked up) above
# Target sequence in this assay (P40337 whole entry): as the sequence (P40337 whole entry, looked up) above
# [10] = Binding affinity to human BCL-XL expressed in Escherichia coli/recombinant human VHL (54 to end residues) fused to human N-terminal GST-tagged elongin-C/elongin -B/N-terminal His-tagged CUL2/Rbx1 expressed in baculovirus infected Sf21 insect cells measured after 2 hrs by AlphaScreen assay
# Method in brief: as §2, with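 “VCB. Biotin-Bim (80 nM, for BCL-2) or biotin-Bad (16 nM, for BCL-XL) was combined with serially diluted compound and 6×His protein in 25 mM HEPES pH 7.5, 100 mM NaCl, 0.1% BSA, 0.005% Tween 20.” for “VCB.”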
# [11] = test system: MOLT-4; assay: Induction of apoptosis in human MOLT-4 cells assessed as […] in full caspase-3 level at up to 1000 nM measured after 16 hrs by immunoblotting analysis; format: functional, cell-based
# Method in brief: (§3)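 MOLT-4 cells were treated at a range of concentrations for 16 h. Lysates were immunoblotted for cleaved and full caspase-3, cleaved and full PARP, and β-actin; blots representative of three experiments.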
# [12] = test system: Platelet; assay: Cytotoxicity against platelets in human PRP assessed as reduction in cell viability measured after 48 hrs by MTS assay; format: cell-based
# Method in brief: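 Washed human platelets from PRP were kept in HEPES Tyrode's buffer with 1 µM PGE1 and 0.2 units/mL apyrase at 2×10^8/mL.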
# [13] = test system: MOLT-4; assay: Induction of apoptosis in human MOLT-4 cells assessed as […] in cleaved caspase-3 level at up to 1000 nM measured after 16 hrs by immunoblotting analysis; format: functional, cell-based; method in brief: as §3
# [14] = target: T1, von Hippel-Lindau disease tumor suppressor/Bcl-2-like protein 1; assay: Protac activity at VHL/BCL-XL in human MOLT-4 cells assessed as induction of BCL-XL degradation at 100 nM measured up to 72 hrs by Western blot analysis; format: cell-based
# Method in brief: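 MOLT-4 cells were treated with 100 nM for a series of times. For washout, cells were treated for 16 h and sampled at times after compound removal. BCL-XL and β-actin were immunoblotted.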
# Target sequence in this assay (P40337 whole entry, looked up): as above
# Target sequence in this assay (Q07817 whole entry, looked up): as the sequence (Q07817 whole entry, looked up) above
# [15] = test system: MOLT-4; assay: Induction of apoptosis in human MOLT-4 cells assessed as late apoptotic cells at 10 nM measured after 48 hrs by annexinV-FITC/propidium iodide staining based flow cytometry (reference value: 1%); format: functional
# [16] = test system: MOLT-4; assay: Induction of apoptosis in human MOLT-4 cells assessed as early apoptotic cells at 10 nM measured after 48 hrs by annexinV-FITC/propidium iodide staining based flow cytometry (reference value: 2%); format: functional
# [17] = target: T2, von Hippel-Lindau disease tumor suppressor/Apoptosis regulator Bcl-2 (Homo sapiens) (UniProt P10415+P40337); assay: Binding affinity to VHL/BCL-2 in human RS4-11 cells assessed as ternary complex formation at up to 300 nM measured after 12 hrs in presence of VHL-032 by immunoprecipitation assay; format: cell-based
# T2 sequence (P10415 whole entry, looked up): as the sequence (P10415 whole entry) above
# T2 sequence (P40337 whole entry, looked up): as the sequence (P40337 whole entry, looked up) above
# [18] = target: T2, von Hippel-Lindau disease tumor suppressor/Apoptosis regulator Bcl-2 (Homo sapiens); assay: Binding affinity to VHL/BCL-2 in human RS4-11 cells assessed as ternary complex formation at up to 300 nM measured after 12 hrs by immunoprecipitation assay; format: cell-based
compound,measurement,setting,value
Cc1ncsc1-c1ccc([C@H](C)NC(=O)[C@@H]2C[C@@H](O)CN2C(=O)[C@@H](NC(=O)CCCCCCCCC(=O)NC[C@]2(C)CCC(c3ccc(Cl)cc3)=C(CN3CCN(c4ccc(C(=O)NS(=O)(=O)c5ccc(N[C@H](CCN6CCOCC6)CSc6ccccc6)c(S(=O)(=O)C(F)(F)F)c5)cc4)CC3)C2)C(C)(C)C)cc1,Activity,[1],inactive
same,Activity,[2],inactive
same,Activity,[3],Active
same,Activity,[4],Active
same,IC50,[5],209 nM
same,Kd,[6],1.22 nM
same,IC50,[7],15.9 nM
same,Activity,[8],1%
same,DC50,[9],11.6 nM
same,Kd,[10],0.65 nM
same,Activity,[11],Active
same,IC50,[12],950 nM
same,Activity,[13],Active
same,Activity,[14],Active
same,Activity,[15],21%
same,Activity,[16],25%
same,Activity,[17],inactive
same,Activity,[18],Active
